Experimental data as given in ChEMBL document CHEMBL1158469 (J Med Chem, 2009).
The source made the active and inactive calls. The calls are words filed in the database; no cut-off is given here.

What was measured:
[1] = target: Bcl-2-like protein 1 (Homo sapiens) (UniProt Q07817); test: Inhibition of Bcl-xL at 200 uM by 1D 1H NMR binding assay
[2] = Cytotoxicity against human H1299 cells assessed as cell viability after 72 hrs by ATP-LITE assay; assay type: functional, cell-based; details: NCI-H1299, 72 h
Procedure, shortened: (§1)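 ATP-LITE viability readout. Seeded 24 h before dosing (H460, H1299 at 2000 cells/well; PC3 at 3000 cells/well) in 12F2 or RPMI1640 with 5 mM L-glutamine, 5% FBS and pen/strep. Fresh 5% medium added, then compounds in 0.1% DMSO final. Viability read after 72 h treatment and normalized to DMSO-treated cells.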

[3] = tested on: NCI-H460; test: Cytotoxicity against human H460 cells assessed as cell viability after 72 hrs by ATP-LITE assay; assay type: functional, cell-based; details: NCI-H460, 72 h; procedure, shortened: as §1
[4] = Cytotoxicity against human PC3-ML cells assessed as cell viability after 72 hrs by ATP-LITE assay; assay type: functional, cell-based; procedure, shortened: as §1
[5] = Induction of apoptosis in human RS11846 cells after 1 to 2 days by FITC-annexin V and propidium iodide assay; assay type: functional, cell-based
[6] = tested on: Mus musculus; test: Induction of spleen weight shrinkage in human Bcl2 expressing B6 transgenic mouse at 72 umol/kg, ip administered as single dose after 24 hrs; assay type: functional
Procedure, shortened: (§2)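 Age- and sex-matched B6Bcl2 transgenic mice (human BCL-2/IgH minigene, B cells accumulating in spleen), free of aggressive lymphoma. Single ip injection at 72 μmol/kg in 500 μL ethanol:Cremophor EL:saline 10:10:80; controls got vehicle alone. Killed with Avertin after 24 h and spleen weighed. Shrinkage expressed as percentage of maximum spleen-weight reduction.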

[7] = tested on: Mus musculus; test: Toxicity in human Bcl2 expressing B6 transgenic mouse administered as single dose at 72 umol/kg, ip after 24 hrs; assay type: organism-based; details: in vivo
[8] = (§3) Induction of apoptosis in human BP3 cells after 1 to 2 days by FITC-annexin V and propidium iodide assay; assay type: functional, cell-based
[9] = Cytotoxicity against wild type mouse fibroblast assessed as induction of cell death at 10 uM by FITC-annexin V and propidium iodide assay; assay type: cell-based
Procedure, shortened: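 Wild-type MEFs seeded at half a million per well in DMEM with 10% FCS. Next day compound added at 0, 2.5, 5.0, 7.5 or 10 μM. On the following day, floating and trypsinized adherent cells were pooled and stained with Annexin V-FITC and PI in binding buffer. Analyzed by flow cytometry, with double-negative cells counted as viable.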

[10] = Chemical stability after 60 days at room temperature by HPLC/LC-MS analysis; assay type: physicochemical; details: 1440 h
Procedure, shortened: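 Solid compounds stored in air at room temperature for 60 days. Stability followed by HPLC combined with LC-MS.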

[11] = Stability in rat plasma after 1 hr at 37.5 degC; assay type: ADME, cell-free; details: read-out: Stability
Procedure, shortened: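 Compound incubated in rat plasma for 1 h; percentage of parent remaining was reported.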

[12] = Stability in rat liver microsome at 4 uM after 1 hr; assay type: ADME; details: liver microsomes, read-out: Stability
Procedure, shortened: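 Compound incubated for 1 h in rat microsomal preparations; percentage of parent remaining was reported.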

[13] = Membrane permeability assessed as drug permeation at 100 uM at pH 7.2 after 8 hrs by PAMPA; assay type: ADME; details: pH 7.2, 8 h
[14] = tested on: Mus musculus; test: Reduction of spleen weight in human Bcl2 expressing B6 transgenic mouse at 72 umol/kg, ip administered as single dose after 24 hrs; assay type: functional; parameters: scale not given: the % may be the effect or the level left; procedure, shortened: as §2
[15] = tested on: BP3; test: as §3; assay type: functional, cell-based
[16] = tested on: Mus musculus; test: Toxicity in human Bcl2 expressing B6 transgenic mouse at 120 umol/kg, ip administered as single dose after 24 hrs; assay type: organism-based; details: in vivo
[17] = tested on: BP3; test: Cytotoxicity against human BP3 cells expressing Bfl1/Mcl1 by FITC-annexin V and propidium iodide assay; assay type: functional, cell-based

Chain of Bcl-2-like protein 1 (Homo sapiens) (Q07817 whole entry): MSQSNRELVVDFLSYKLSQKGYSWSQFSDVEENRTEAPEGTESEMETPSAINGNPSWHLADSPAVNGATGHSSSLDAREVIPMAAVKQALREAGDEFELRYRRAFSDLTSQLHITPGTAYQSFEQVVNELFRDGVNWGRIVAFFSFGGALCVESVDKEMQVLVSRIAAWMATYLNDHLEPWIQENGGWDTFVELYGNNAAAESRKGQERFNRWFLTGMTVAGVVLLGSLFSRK

Structure (SMILES)	Activity [1]	EC50 [2]	EC50 [3]	EC50 [4]	EC50 [5]	EC50 [8]	further results
Cc1cc2c(CC(C)C)c(O)c(O)cc2c(O)c1-c1c(C)cc2c(CC(C)C)c(O)c(O)cc2c1O	Active						
Cc1cc2cc(O)c(O)cc2c(O)c1-c1c(C)cc2cc(O)c(O)cc2c1O	inactive	13.4 µM	> 10 µM	> 10 µM	> 24.5 µM		Activity [6]: inactive; Activity [7]: Non-toxic
Cc1cc2c(C(=O)NC(C)c3ccc(Cl)cc3)c(O)c(O)cc2c(O)c1-c1c(C)cc2c(C(=O)NC(C)c3ccc(Cl)cc3)c(O)c(O)cc2c1O (centres undefined)	Active	3.2 µM	0.5 µM	5 µM	5.5 µM	1.5 µM	Activity [9]: 80%; Stability [10]: Stable; remaining at 1 h [11]: 94%; remaining at 1 h, 4 µM [12]: 71%; logPe [13]: -7.92 log cm/s; Activity [14]: 40%; Activity [6]: 85%; Activity [7]: Toxic
Cc1cc2c(C(=O)Nc3cccc(C(F)(F)F)c3)c(O)c(O)cc2c(O)c1-c1c(C)cc2c(C(=O)Nc3cccc(C(F)(F)F)c3)c(O)c(O)cc2c1O	Active	28.7 µM	16.7 µM	12.2 µM	12.6 µM		Activity [15]: Dose-dependent effect
Cc1cc(C)c(CNC(=O)c2c(O)c(O)cc3c(O)c(-c4c(C)cc5c(C(=O)NCc6c(C)cc(C)cc6C)c(O)c(O)cc5c4O)c(C)cc23)c(C)c1	Active						
Cc1cc2c(C(=O)O)c(O)c(O)cc2c(O)c1-c1c(C)cc2c(C(=O)O)c(O)c(O)cc2c1O	inactive	> 30 µM	> 30 µM	> 30 µM	> 30 µM	> 30 µM	Activity [15]: Dose-dependent effect
Cc1cc2c(C(=O)NC3CCCC3)c(O)c(O)cc2c(O)c1-c1c(C)cc2c(C(=O)NC3CCCC3)c(O)c(O)cc2c1O	Active	8 µM	8.5 µM	12.2 µM	13.7 µM		
CCC(NC(=O)c1c(O)c(O)cc2c(O)c(-c3c(C)cc4c(C(=O)NC(CC)c5ccccc5)c(O)c(O)cc4c3O)c(C)cc12)c1ccccc1 (centres undefined)	Active		1.5 µM		4.2 µM		
Cc1cc2c(CCc3ccccc3)c(O)c(O)cc2c(O)c1-c1c(C)cc2c(CCc3ccccc3)c(O)c(O)cc2c1O	Active	0.58 µM	0.92 µM	2.4 µM	9.8 µM	4.14 µM	Stability [10]: Stable; remaining at 1 h [11]: 80%; remaining at 1 h, 4 µM [12]: 89%; logPe [13]: -6.61 log cm/s; Activity [7]: Non-toxic; Activity [16]: Non-toxic
Cc1cc2c(C(=O)Nc3ccccc3)c(O)c(O)cc2c(O)c1-c1c(C)cc2c(C(=O)Nc3ccccc3)c(O)c(O)cc2c1O	Active	8 µM	3.5 µM				
Cc1cc2c(CC3CCCC3)c(O)c(O)cc2c(O)c1-c1c(C)cc2c(CC3CCCC3)c(O)c(O)cc2c1O	Active	10.9 µM	1.8 µM	11.2 µM	4.5 µM		remaining at 1 h [11]: 81%; remaining at 1 h, 4 µM [12]: 75%; logPe [13]: -6.27 log cm/s; Activity [7]: Non-toxic; Activity [16]: Non-toxic
Cc1cccc(CCNC(=O)c2c(O)c(O)cc3c(O)c(-c4c(C)cc5c(C(=O)NCCc6cccc(C)c6)c(O)c(O)cc5c4O)c(C)cc23)c1	Active		0.7 µM		5.6 µM		
Cc1cc2c(C(=O)NCc3ccccc3)c(O)c(O)cc2c(O)c1-c1c(C)cc2c(C(=O)NCc3ccccc3)c(O)c(O)cc2c1O	Active	3.6 µM	4.6 µM	13.7 µM	9.3 µM		
Cc1cc2c(C(=O)NCCc3cccc(Cl)c3)c(O)c(O)cc2c(O)c1-c1c(C)cc2c(C(=O)NCCc3cccc(Cl)c3)c(O)c(O)cc2c1O	Active	7.8 µM	0.99 µM	3.2 µM	4.6 µM	0.41 µM	Activity [9]: 80%; Stability [10]: Stable; remaining at 1 h, 4 µM [12]: 90%; logPe [13]: -7.71 log cm/s; Activity [14]: 40%; Activity [7]: Toxic
CN(C)CC[C@H](CSc1ccccc1)Nc1ccc(S(=O)(=O)NC(=O)c2ccc(N3CCN(Cc4ccccc4-c4ccc(Cl)cc4)CC3)cc2)cc1[N+](=O)[O-]							Activity [17]: inactive
Cc1cc2c(C(=O)NC3Cc4ccccc4C3)c(O)c(O)cc2c(O)c1-c1c(C)cc2c(C(=O)NC3Cc4ccccc4C3)c(O)c(O)cc2c1O	Active	7.1 µM	0.94 µM	3 µM	4.1 µM	1.1 µM	
Cc1cc2c(C(=O)NCC3CCCCC3)c(O)c(O)cc2c(O)c1-c1c(C)cc2c(C(=O)NCC3CCCCC3)c(O)c(O)cc2c1O	Active	4.8 µM	0.41 µM	3.7 µM	4.9 µM	0.9 µM	Activity [15]: Dose-dependent effect; Activity [9]: 80%; Stability [10]: Stable; remaining at 1 h [11]: 89%; remaining at 1 h, 4 µM [12]: 90%; logPe [13]: -6.67 log cm/s; Activity [7]: Toxic
CCc1ccc(CCNC(=O)c2c(O)c(O)cc3c(O)c(-c4c(C)cc5c(C(=O)NCCc6ccc(CC)cc6)c(O)c(O)cc5c4O)c(C)cc23)cc1		0.36 µM	0.4 µM	1.7 µM	3 µM	0.2 µM	Activity [9]: 80%; Stability [10]: Stable; remaining at 1 h [11]: 94%; remaining at 1 h, 4 µM [12]: 87%; logPe [13]: -8.15 log cm/s; Activity [6]: 85%; Activity [7]: Toxic
Cc1cc2c(CCC(C)C)c(O)c(O)cc2c(O)c1-c1c(C)cc2c(CCC(C)C)c(O)c(O)cc2c1O	Active						
Cc1cccc(CNC(=O)c2c(O)c(O)cc3c(O)c(-c4c(C)cc5c(C(=O)NCc6cccc(C)c6)c(O)c(O)cc5c4O)c(C)cc23)c1	Active	3.1 µM	2.9 µM	10.2 µM	4.8 µM		Activity [15]: Dose-dependent effect
Cc1cc2c(Cc3ccccc3)c(O)c(O)cc2c(O)c1-c1c(C)cc2c(Cc3ccccc3)c(O)c(O)cc2c1O	Active	1.28 µM	1.2 µM	8.3 µM	3.2 µM		
Cc1cc2c(C(=O)Nc3ccc(Oc4ccccc4)cc3)c(O)c(O)cc2c(O)c1-c1c(C)cc2c(C(=O)Nc3ccc(Oc4ccccc4)cc3)c(O)c(O)cc2c1O	Active	17 µM	10.1 µM	8.5 µM	10.8 µM		
Cc1cc2c(C(=O)NCc3cccc(Cl)c3)c(O)c(O)cc2c(O)c1-c1c(C)cc2c(C(=O)NCc3cccc(Cl)c3)c(O)c(O)cc2c1O	Active	5.2 µM	3.3 µM	8.3 µM	7.3 µM		Activity [15]: Dose-dependent effect
Cc1cc2c(C(=O)NCC3CC3)c(O)c(O)cc2c(O)c1-c1c(C)cc2c(C(=O)NCC3CC3)c(O)c(O)cc2c1O	Active				> 10 µM		
Cc1cc2c(C(=O)NCCc3ccccc3)c(O)c(O)cc2c(O)c1-c1c(C)cc2c(C(=O)NCCc3ccccc3)c(O)c(O)cc2c1O	Active						remaining at 1 h [11]: 63%; remaining at 1 h, 4 µM [12]: 60%; logPe [13]: -6.49 log cm/s
Cc1cc2c(C(=O)NCCc3ccc(Cl)cc3)c(O)c(O)cc2c(O)c1-c1c(C)cc2c(C(=O)NCCc3ccc(Cl)cc3)c(O)c(O)cc2c1O	Active		1.3 µM		5.1 µM	0.7 µM	
